Laboratory results reported in ChEMBL document CHEMBL1153029, “In vitro and in vivo studies of 6,8-(diaryl)imidazo[1,2-a]pyrazin-3(7H)-ones as new antioxidants” (Bioorg Med Chem, 2009).

What was measured:
Hamster = assay: Antioxidant activity against microvascular damage in hamster model of cheek pouch submitted to ischemia/reperfusion assessed as inhibition of leaky sites at 3 mg/kg treated by gavage route 30 mins before anesthesia measured after 30 mins of reperfusion by FITC-dextran based microscopy; assay type: functional; settings: Cricetinae, po
How it was run: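 Hamsters anesthetized, kept on a-chloralose (100 mg/kg) via the femoral vein, femoral artery cannulated for blood pressure, body temperature 37.5 °C. Compound at 3 mg/kg or solvent given by gavage in 0.2 ml, 3 animals per group. FITC-dextran (150,000 Da) given i.v. at 25 mg/100 g. Cuff ischemia of everted pouch. Leaky sites counted; % inhibition = [1 − mean treated/mean control] × 100.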

[1] = Antioxidant activity assessed as chemical oxidative degradation into N-(3,5-bis(4-hydroxyphenyl)pyrazin-2-yl)acetamide at 1000 uM after 19 hrs by HPLC; assay type: functional
How it was run: (§1)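 Aerobic oxidation of imidazopyrazinone (10^-3 M) with internal standard (5 × 10^-4 M) in 90:10:0.1 CH2Cl2/isopropanol/DEA. Sealed vial under white light at 23 °C for 19 h. Products quantified by HPLC against calibration curves, detection at 280 nm.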

[2] = Antioxidant activity assessed as chemical oxidative degradation into 4-(5-amino-6-phenylpyrazin-2-yl)phenol at 1000 uM after 19 hrs by HPLC; assay type: functional; how it was run: as §1
[3] = Antioxidant activity assessed as chemical oxidative degradation into 4-(5-amino-6-(4-(dimethylamino)phenyl)pyrazin-2-yl)phenol at 1000 uM after 19 hrs by HPLC; assay type: functional; how it was run: as §1
[4] = Antioxidant activity assessed as chemical oxidative degradation into 4-(5-amino-6-(4-fluorophenyl)pyrazin-2-yl)phenol at 1000 uM after 19 hrs by HPLC; assay type: functional; how it was run: as §1
[5] = Antioxidant activity assessed as chemical oxidative degradation into 4,4'-(3-aminopyrazine-2,6-diyl)diphenol at 1000 uM after 19 hrs by HPLC; assay type: functional; how it was run: as §1
[6] = Stability at pH 7.4 at 80 uM during 1 day by HPLC in presence of linoleic acid and azo-bis-isobutyronitrile; assay type: physicochemical; settings: buffer, pH 7.4, 24 h
[7] = Antioxidant activity assessed as chemical oxidative degradation into N-(3-(4-acetylphenyl)-5-(4-hydroxyphenyl)pyrazin-2-yl)acetamide at 1000 uM after 19 hrs by HPLC; assay type: functional; how it was run: as §1
[8] = Antioxidant activity assessed as chemical oxidative degradation into 4-(5-amino-6-(4-(trifluoromethyl)phenyl)pyrazin-2-yl)phenol at 1000 uM after 19 hrs by HPLC; assay type: functional; how it was run: as §1
[9] = Antioxidant activity assessed as chemical oxidative degradation into N-(5-(4-hydroxyphenyl)pyrazin-2-yl)benzamide at 80 uM after 18 hrs by HPLC; assay type: functional
How it was run: (§2)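 Imidazopyrazinone mixed 1:1 with standard (8 × 10^-5 M) in 96:4 ACN–EtOH. Kept in the dark at 37 °C and sampled by HPLC hourly for 18 h.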

[10] = Antioxidant activity assessed as chemical oxidative degradation into 4-(5-aminopyrazin-2-yl)phenol at 80 uM after 18 hrs by HPLC; assay type: functional; how it was run: as §2
[11] = Antioxidant activity assessed as chemical oxidative degradation into 4-(5-aminopyrazin-2-yl)phenol at 80 uM after 18 hrs by HPLC in presence of azo-bis-isobutyronitrile; assay type: functional
[12] = Antioxidant activity assessed as chemical oxidative degradation into N-(5-(4-hydroxyphenyl)pyrazin-2-yl)benzamide at 80 uM after 18 hrs by HPLC in presence of azo-bis-isobutyronitrile; assay type: functional
[13] = Antioxidant activity assessed as chemical oxidative degradation into N-(5-(4-hydroxyphenyl)pyrazin-2-yl)benzamide at 80 uM by HPLC in presence of linoleic acid; assay type: functional
[14] = Antioxidant activity assessed as chemical oxidative degradation into 4-(5-aminopyrazin-2-yl)phenol at 80 uM by HPLC in presence of linoleic acid; assay type: functional
[15] = Antioxidant activity assessed as time required for chemical oxidative degradation of compound at 80 uM by HPLC in presence of linoleic acid; assay type: functional
[16] = Antioxidant activity assessed as chemical oxidative degradation into benzoic acid at 80 uM by HPLC in presence of linoleic acid; assay type: functional
[17] = Antioxidant activity assessed as time required for chemical oxidative degradation of compound at 80 uM by HPLC in presence of azo-bis-isobutyronitrile; assay type: functional
[18] = Antioxidant activity assessed as chemical oxidative degradation into N-(5-(4-hydroxyphenyl)pyrazin-2-yl)benzamide at 80 uM by HPLC in presence of linoleic acid and azo-bis-isobutyronitrile; assay type: functional
[19] = Antioxidant activity assessed as chemical oxidative degradation into 4-(5-aminopyrazin-2-yl)phenol at 80 uM by HPLC in presence of linoleic acid and azo-bis-isobutyronitrile; assay type: functional
[20] = Antioxidant activity assessed as chemical oxidative degradation into benzoic acid at 80 uM by HPLC in presence of linoleic acid and azo-bis-isobutyronitrile; assay type: functional
[21] = Antioxidant activity assessed as chemical oxidative degradation into 4-(5-amino-6-(4-methoxyphenyl)pyrazin-2-yl)phenol at 1000 uM after 19 hrs by HPLC; assay type: functional; how it was run: as §1
[22] = Antioxidant activity assessed as chemical oxidative degradation into 1-(4-(3-amino-6-(4-hydroxyphenyl)pyrazin-2-yl)phenyl)ethanone at 1000 uM after 19 hrs by HPLC; assay type: functional; how it was run: as §1
[23] = Chemical stability after 19 hrs; assay type: physicochemical; how it was run: as §1
[24] = Antioxidant activity assessed as chemical oxidative degradation into N-(5-(4-hydroxyphenyl)-3-phenylpyrazin-2-yl)acetamide at 1000 uM after 19 hrs by HPLC; assay type: functional; how it was run: as §1
[25] = Antioxidant activity assessed as chemical oxidative degradation into N-(3-(4-fluorophenyl)-5-(4-hydroxyphenyl)pyrazin-2-yl)acetamide at 1000 uM after 19 hrs by HPLC; assay type: functional; how it was run: as §1
[26] = Antioxidant activity assessed as chemical oxidative degradation into N-(5-(4-hydroxyphenyl)-3-(4-methoxyphenyl)pyrazin-2-yl)acetamide at 1000 uM after 19 hrs by HPLC; assay type: functional; how it was run: as §1
[27] = Antioxidant activity assessed as chemical oxidative degradation into N-(3-(4-(dimethylamino)phenyl)-5-(4-hydroxyphenyl)pyrazin-2-yl)acetamide at 1000 uM after 19 hrs by HPLC; assay type: functional; how it was run: as §1
[28] = Antioxidant activity assessed as chemical oxidative degradation into N-(5-(4-hydroxyphenyl)-3-(4-(trifluoromethyl)phenyl)pyrazin-2-yl)acetamide at 1000 uM after 19 hrs by HPLC; assay type: functional; how it was run: as §1

With `Cc1nc2c(-c3ccc(N(C)C)cc3)[nH]c(-c3ccc(O)cc3)cn-2c1=O` the inhibition in vivo at 3 mg/kg (Hamster) was 21%.

Work on `Cc1nc2c(-c3ccc(O)cc3)[nH]c(-c3ccc(O)cc3)cn-2c1=O` yielded an inhibition in vivo at 3 mg/kg (Hamster) of 40%.

`CC(=O)Nc1ncc(-c2ccc(O)cc2)nc1-c1ccc(O)cc1` gave an Activity [1] of 16%.

In the case of `Nc1ncc(-c2ccc(O)cc2)nc1-c1ccccc1`, the Activity [2] is reported as 66% and the inhibition in vivo at 3 mg/kg (Hamster) is reported as 18%.

Compound `CN(C)c1ccc(-c2nc(-c3ccc(O)cc3)cnc2N)cc1` has an Activity [3] of 68% and an inhibition in vivo at 3 mg/kg (Hamster) of 50%.

`Nc1ncc(-c2ccc(O)cc2)nc1-c1ccc(F)cc1` gave an Activity [4] of 76% and an inhibition in vivo at 3 mg/kg (Hamster) of 42%.

Compound `Nc1ncc(-c2ccc(O)cc2)nc1-c1ccc(O)cc1` has an Activity [5] of 77% and an inhibition in vivo at 3 mg/kg (Hamster) of 29%.

For `O=C(Nc1cnc(-c2ccc(O)cc2)cn1)c1ccccc1`, the Stability [6] was “Stable”.

In the case of `CC(=O)Nc1ncc(-c2ccc(O)cc2)nc1-c1ccc(C(C)=O)cc1`, the Activity [7] is reported as 22%.

With `COc1ccc(-c2[nH]c(-c3ccc(O)cc3)cn3c(=O)c(C)nc2-3)cc1` the inhibition in vivo at 3 mg/kg (Hamster) was 44%.

Compound `Cc1nc2c(-c3ccc(F)cc3)[nH]c(-c3ccc(O)cc3)cn-2c1=O` has an inhibition in vivo at 3 mg/kg (Hamster) of 34%.

For `COc1cc(C(C)=O)ccc1O` [APOCYNIN], the inhibition in vivo at 3 mg/kg (Hamster) was 40%.

With `O=C(O)c1ccccc1` [BENZOIC ACID] the Stability [6] was “Stable”.

With `Nc1ncc(-c2ccc(O)cc2)nc1-c1ccc(C(F)(F)F)cc1` the Activity [8] was 78% and the inhibition in vivo at 3 mg/kg (Hamster) was 14%.

For `Oc1ccc(-c2cn3c(O)c(-c4ccccc4)nc3cn2)cc1`, the Activity [9] was < 5%, the Activity [10] was 9% and the Activity [11] was 44%. The Activity [12] was 26%, the Activity [13] was 66% and the Activity [14] was 30%. For the same compound, the Activity [15] was < 6 h, the Activity [16] was 27% and the Activity [17] was 5 h. For the same compound, the Activity [18] was 57%, the Activity [19] was 40% and the Activity [20] was 33%.

Compound `Cc1nc2c(-c3ccc(C(F)(F)F)cc3)[nH]c(-c3ccc(O)cc3)cn-2c1=O` has an inhibition in vivo at 3 mg/kg (Hamster) of 17%.

With `COc1ccc(-c2nc(-c3ccc(O)cc3)cnc2N)cc1` the Activity [21] was 71% and the inhibition in vivo at 3 mg/kg (Hamster) was 10%.

`CC(=O)c1ccc(-c2nc(-c3ccc(O)cc3)cnc2N)cc1` showed an Activity [22] of 67%.

`Cc1nc2c(-c3ccccc3)[nH]c(-c3ccc(O)cc3)cn-2c1=O` gave an inhibition in vivo at 3 mg/kg (Hamster) of 12%.

For `CC(=O)Nc1ncc(-c2ccc(O)cc2)nc1-c1ccccc1`, the Stability [23] was “Stable” and the Activity [24] was 15%.

With `CC(=O)Nc1ncc(-c2ccc(O)cc2)nc1-c1ccc(F)cc1` the Activity [25] was 17%.

`COc1ccc(-c2nc(-c3ccc(O)cc3)cnc2NC(C)=O)cc1` showed an Activity [26] of 21%.

In the case of `CC(=O)Nc1ncc(-c2ccc(O)cc2)nc1-c1ccc(N(C)C)cc1`, the Activity [27] is reported as 18%.

`CC(=O)Nc1ncc(-c2ccc(O)cc2)nc1-c1ccc(C(F)(F)F)cc1` showed an Activity [28] of 16%.
